# RAD54 inh = blocks human RAD54 Holliday junction branch migration. FAM/BHQ fluorescence. inhibition, % at 10.4 µM. 0.14% of 360,000 active. Q92698;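 active = mean normalized replicate activity at least 40 and at least half of replicates scoring 40 or more; inconclusive = only one of the two criteria met; inactive = mean below 40 and under half of replicates reaching 40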;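 also: 0% = median of neutral control wells and 100% = median of positive control wells; inhibitors cause a drop in the FAM fluorescence signal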
# Target sequence (Q92698 whole entry, looked up): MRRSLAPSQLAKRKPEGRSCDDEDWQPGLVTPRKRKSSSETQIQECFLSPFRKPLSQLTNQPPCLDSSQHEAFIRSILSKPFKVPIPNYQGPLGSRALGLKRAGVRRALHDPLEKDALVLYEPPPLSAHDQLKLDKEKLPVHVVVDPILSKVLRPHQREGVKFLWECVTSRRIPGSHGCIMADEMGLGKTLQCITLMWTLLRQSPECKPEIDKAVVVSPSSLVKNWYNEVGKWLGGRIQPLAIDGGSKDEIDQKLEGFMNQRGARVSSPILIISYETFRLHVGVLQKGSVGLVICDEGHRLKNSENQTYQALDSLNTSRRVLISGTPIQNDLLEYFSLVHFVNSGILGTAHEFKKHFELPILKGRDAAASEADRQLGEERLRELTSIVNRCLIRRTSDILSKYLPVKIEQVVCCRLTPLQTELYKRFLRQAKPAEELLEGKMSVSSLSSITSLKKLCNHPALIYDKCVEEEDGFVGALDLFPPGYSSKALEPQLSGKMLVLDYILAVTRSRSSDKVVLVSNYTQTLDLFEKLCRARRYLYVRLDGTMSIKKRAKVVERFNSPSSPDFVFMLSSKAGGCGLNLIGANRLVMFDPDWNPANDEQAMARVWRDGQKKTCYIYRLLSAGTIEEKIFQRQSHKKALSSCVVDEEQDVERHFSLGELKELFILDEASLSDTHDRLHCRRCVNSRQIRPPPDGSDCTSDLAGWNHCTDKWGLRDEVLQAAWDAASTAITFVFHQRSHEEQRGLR
# MLL AF4-AF9 inh = MLL-AF4/AF9 protein interaction inhibition. P42568. AlphaScreen, biotin-AF4 peptide binding to FLAG-AF9. inhibition, % at 10 µM. 0.47% of 350,000 active. AID 651704;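 active = every replicate reaching a set inhibition limit, whatever the replicate mean, cut at about 25% in these data; inconclusive = mean inhibition reaches that limit but some replicates miss it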;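 also: 0% = plate neutral control median and 100% = total signal loss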
# S100A4 inh HTS = inhibitors of human S100A4 binding to myosin IIA peptide; P26447; S100A4/TAMRA-MyoIIA peptide fluorescence polarization; inhibition, % at 10.7 µM; 0.14% of 360,000 active; AID 652163;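 active = mean inhibition of at least 70% across replicates, with every replicate also reaching that level; inconclusive = mean inhibition reaches 70% but some replicates fall short; inactive = mean inhibition below 70%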
#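 Material: S100A4 monomer protein | Medium: HEPES pH 7.2 with CaCl2, KCl, NaCl, DTT, Triton | Reagent: Labelled myosin peptide probe, 5 nM | Doses: One dose per compound | Times: 5 min incubation before reading | Benchmarks: Neutral control DMSO, positive control TFP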
# RAD52 inh = blocks human RAD52 DNA annealing; P43351; recombinant RAD52 DNA annealing, FRET fluorescence; inhibition, % at 18.7 µM; 0.46% of 360,000 active;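 active = every replicate showing at least 50% inhibition; inconclusive = mean inhibition at least 50% but not in every replicate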
# CASP6 VEID inh = inhibitors of human caspase-6. purified caspase-6, Z-VEID-R110 cleavage fluorescence. P55212. inhibition, % at 12.5 µM. 0.53% of 350,000 active;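 active = mean inhibition across replicates at least about 35%, with every replicate also reaching that limit, limit read from the data; inconclusive = only one of the two criteria met; inactive = neither criterion met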;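 also: 0% = median of neutral control wells and 100% = no fluorescence left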
# Xi reactivation = X-chromosome reactivation activator | activation, % at 7.58 µM | AID 743238 | 0.055% of 360,000 active | XiGFP mouse fibroblasts, % GFP-positive cells imaging, 3 d; cells co-treated with 5-aza-dC sensitizer; scaled so ellipticine positive control = 100%;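 active = mean normalized replicate activation at least 10% and every replicate at or above 10%; inconclusive = only one of the two criteria met; inactive = mean below 10% and not all replicates reach 10%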;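 also: 0% = median of on-plate neutral control wells and 100% = ellipticine 6 µM median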
#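 Material: SV40-immortalized XiGFP fibroblast cells, line 68-5-11 | Buffer or medium: DMEM containing 5-aza-dC | Dosing: One concentration, pinned | Times: 3 d treatment, 15 min room-temperature fixation | Controls: Ellipticine 6 µM positive control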
# Rad54 DNA ctr = DNA binding artifact in Rad54 counter-screen; shares compounds with RAD54 inh; Acridine orange-DNA displacement, fluorescence polarization, 20 min; AC50, µM (highest dose often 35 µM), for inactives: at the highest dose activity change, negative = DNA binding; 8% of 460 active;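 active = signal drop giving an AC50 within twice the top valid tested concentration of each sample, actives reach about 35 µM in these data; inactive = activity opposite to expected, plus the rest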;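 also: polarization loss reports compound binding to salmon sperm DNA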
# Starred values were filed as active, the others as inactive; i = inactive; ? = inconclusive; . = no result given. Most compounds without a hit are left out; they make up all but 1.3% or so of the library.
SMILES,RAD54 inh,MLL AF4-AF9 inh,S100A4 inh HTS,RAD52 inh,CASP6 VEID inh,Xi reactivation,Rad54 DNA ctr
OCCN1CCN(c2nc(-c3ccccc3O)nc3ccccc23)CC1,73.3*,15.2,-6.1,30.4,1.7,0.0,5.4%
C[C@@H]1CN([C@@H](C)CO)S(=O)(=O)c2ccc(C3=CCCCC3)cc2O[C@H]1CN(C)C(=O)Cc1cccnc1,-7.4,7.6,12.7,6.2,-1.5,-0.3,.
CCCNc1nc2nc3ccccn3c(=O)c2cc1C(=O)NCCN1CCOCC1,?,-1.5,-2.8,38.7,1.3,0.1,-12.1%
COC(=O)c1c(NC(=O)c2ccco2)sc2c1CCC2,-6.8,.,.,.,.,.,.
CCCCOc1ccc(C)cc1CN(CCO)CCO,-3.7,.,.,.,.,.,.
C#CCOCCOCCOCCNc1nc(N2CCN(C(=O)[C@H](CCCN=C(N)N)n3cc(C(N)[C@H](C)CC)nn3)CC2)nc(N2CCN(C(=O)[C@H](CCCN=C(N)N)n3cc(C(N)[C@@H](C)CC)nn3)CC2)n1 (stereo not given in full),-1.0,.,.,.,.,.,.
Cc1c(CN(C)C)c2c(n1C)C(=O)c1ccc(Br)cc1-2,70.9*,.,.,.,.,.,i
O=C(NC(=S)NNS(=O)(=O)c1ccccc1)c1ccccc1[N+](=O)[O-],.,-4.8,-1.3,-11.4,51.9*,0.1,.
C[C@H](CO)N1C[C@H](C)[C@H](CN(C)Cc2ccncc2)Oc2ccc(NC(=O)NC3CCCCC3)cc2C1=O,-7.1,-1.4,-3.7,8.8,0.8,1.5,.
OCCNc1nc(Nc2ccc(O)cc2)nc2ccccc12,52.3*,9.0,-4.3,47.5,4.6,0.0,7.8%
C[C@H](CO)N1C[C@H](C)[C@@H](CN(C)Cc2ccccc2)Oc2c(NC(=O)Cc3cn(C)c4ccccc34)cccc2C1=O,.,.,.,.,.,0.1,.
COc1ccc(Nc2nc(N3CCCCC3)nc3ccccc23)c(OC)c1,55.2*,.,.,.,.,.,9.3%
C[C@H]1CCCCO[C@@H](CN(C)Cc2ccncc2)[C@@H](C)CN([C@@H](C)CO)C(=O)c2cc(N(C)C)ccc2O1,-7.8,3.9,6.8,-11.9,-1.9,-0.7,.
COc1ccc(Nc2c3c(nc4ccccc24)CCCC3)cc1OC,.,9.8,6.4,13.9,0.7,0.2,.
Cc1cc(C(=O)Nc2cccc3c2O[C@H](CN(C)S(=O)(=O)c2cccs2)[C@@H](C)CN([C@@H](C)CO)C3=O)n(C)n1,-0.5,-14.3,-3.7,12.9,3.9,-1.1,.
C(/C=C/c1ccccc1)=N/N1CCN(c2ccccc2)CC1,-4.5,.,.,.,.,.,.
COc1ccc(Cl)c2sc(N(CCN(C)C)C(=O)C3=COCCO3)nc12,?,1.4,0.8,36.9,8.6,-0.1,3.1%
COCC#Cc1cnc2c(c1)C(=O)N([C@@H](C)CO)C[C@@H](C)[C@H](CN(C)C(=O)c1cccnc1)O2,0.3,-2.7,-6.5,3.4,-1.7,-0.5,.
Cc1nc2nc(C)c(C)nc2nc1C,55.8*,-56.8,-0.5,-3.0,1.1,0.2,9.8%
O=c1cc(-c2ccccc2)nc2cc(-c3ccc(Br)cc3)[nH]n12,0.5,-0.7,1.6,-9.0,0.6,0.1,.
CCC(=O)Nc1ccc2c(c1)C(=O)N(C)C[C@@H](OC)[C@@H](C)CN(C(=O)c1ccncc1)[C@H](C)CO2,-11.9,1.3,-3.0,-8.9,5.7,0.0,.
NC1CCN(c2c(F)cc3c(=O)c(C(=O)O)cn(C4CC4)c3c2Cl)C1 (stereo not given),?,-6.5,-3.0,-9.8,-1.8,0.0,8.1%
C[C@@H]1CN([C@@H](C)CO)C(=O)Cc2cc(NC(=O)Cc3ccccc3)ccc2O[C@H]1CN(C)Cc1ccc(Oc2ccccc2)cc1,5.3,3.9,-6.4,-27.4,0.6,-1.4,.
O=C(O)c1ccc(CN2C(=O)c3cccc4c([N+](=O)[O-])ccc(c34)C2=O)cc1,3.9,.,2.4,-165.0,2.4,.,.
CN1C(=O)c2cc(NS(C)(=O)=O)ccc2OC[C@H]2O[C@@H](CC(=O)NCc3ccc(-c4ccccc4)cc3)CC[C@H]21,-2.5,-12.4,4.0,11.1,-5.0,0.2,.
CN1CCN(c2nc(-c3cccs3)nc3ccccc23)CC1,71.2*,8.7,-6.6,7.6,-5.6,0.0,-9.5%
O=C1OC(c2ccc(Cl)cc2)=N/C1=C\C=C\c1ccco1,.,0.2,-7.3,-21.7,64.1*,-0.1,.
